Where “and” joins values, the source holds several entries; their conditions need not be identical. Identical values can stand only once.
Tested on: HEK-293T
Test: Multiplex assay against HEK293T
Type: toxicity, cell-based
Conditions: human, number of replicates 2
Method in brief: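 Hoechst33342, BioTracker Green Microtubule Cytoskeleton Dye, MitoTracker Red and Annexin V Alexa Fluor 680 were added to live cells at seeding, and imaging on a CQ1 microscope at 37°C and 5% CO2 followed compound addition. Gating by CellPathfinder machine learning separated cells into Hoechst high-intensity objects or normal cells, then normal cells into healthy, pyknosed or fragmented nuclei, then pyknosed cells into mitotic or apoptotic. Per cents of healthy-nucleus cells are reported for the tubulin, mitochondrial-mass and membrane-permeability phenotypes.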

[1] = 12 h, 1 µM, compound concentration 1 uM
[2] = 12 h, 10 µM, compound concentration 10 uM
[3] = 24 h, 1 µM, compound concentration 1 uM
[4] = 24 h, 10 µM, compound concentration 10 uM
[5] = 48 h, 1 µM, compound concentration 1 uM
[6] = 48 h, 10 µM, compound concentration 10 uM

Cc1cccc(S(=O)(=O)N(C)[C@H](C)CCN2CCC(C)CC2)c1.Cl
Population Apoptotic (%) [1]: 51% and 50% | Population Fragmented Nuclei (%) [1]: 4% and 1% | Population Healthy Nuclei (%) [1]: 81% and 80% | Population Hoechst High Intensity Objects (%) [1]: 5% and 6% | Population Membrane Permeable-Phenotype (%) [1]: 4% and 6% | Population Mitochondria Different-Phenotype (%) [1]: 16% | Population Mitotic Cells (%) [1]: 48% and 50% | Population Normal (%) [1]: 94% and 93% | Population Pyknosed Nuclei (%) [1]: 13% and 17% | Population Tubulin-Different-Phenotype (%) [1]: 61% and 51% | Total Cell Count [1]: 635 and 449 | Population Apoptotic (%) [2]: 52% and 62% | Population Fragmented Nuclei (%) [2]: 4% and 3% | Population Healthy Nuclei (%) [2]: 81% and 74% | Population Hoechst High Intensity Objects (%) [2]: 7% and 9% | Population Membrane Permeable-Phenotype (%) [2]: 3% and 4% | Population Mitochondria Different-Phenotype (%) [2]: 24% and 29% | Population Mitotic Cells (%) [2]: 47% and 37% | Population Normal (%) [2]: 92% and 90% | Population Pyknosed Nuclei (%) [2]: 14% and 22% | Population Tubulin-Different-Phenotype (%) [2]: 70% and 65% | Total Cell Count [2]: 550 and 400 | Population Apoptotic (%) [3]: 45% and 63% | Population Fragmented Nuclei (%) [3]: 6% and 2% | Population Healthy Nuclei (%) [3]: 85% and 82% | Population Hoechst High Intensity Objects (%) [3]: 6% and 9% | Population Membrane Permeable-Phenotype (%) [3]: 4% | Population Mitochondria Different-Phenotype (%) [3]: 7% and 10% | Population Mitotic Cells (%) [3]: 54% and 36% | Population Normal (%) [3]: 93% and 90% | Population Pyknosed Nuclei (%) [3]: 8% and 15% | Population Tubulin-Different-Phenotype (%) [3]: 36% and 37% | Total Cell Count [3]: 943 and 563 | Population Apoptotic (%) [4]: 64% and 54% | Population Fragmented Nuclei (%) [4]: 4% and 3% | Population Healthy Nuclei (%) [4]: 79% and 83% | Population Hoechst High Intensity Objects (%) [4]: 9% and 6% | Population Membrane Permeable-Phenotype (%) [4]: 4% and 3% | Population Mitochondria Different-Phenotype (%) [4]: 15% and 9% | Population Mitotic Cells (%) [4]: 35% and 45% | Population Normal (%) [4]: 90% and 93% | Population Pyknosed Nuclei (%) [4]: 16% and 12% | Population Tubulin-Different-Phenotype (%) [4]: 50% and 49% | Total Cell Count [4]: 552 and 801 | Population Apoptotic (%) [5]: 15% and 36% | Population Fragmented Nuclei (%) [5]: 10% and 7% | Population Healthy Nuclei (%) [5]: 84% and 86% | Population Hoechst High Intensity Objects (%) [5]: 8% and 6% | Population Membrane Permeable-Phenotype (%) [5]: 5% and 3% | Population Mitochondria Different-Phenotype (%) [5]: 0% and 3% | Population Mitotic Cells (%) [5]: 85% and 63% | Population Normal (%) [5]: 91% and 93% | Population Pyknosed Nuclei (%) [5]: 4% and 5% | Population Tubulin-Different-Phenotype (%) [5]: 16% and 20% | Total Cell Count [5]: 2361 and 1220 | Population Apoptotic (%) [6]: 39% and 41% | Population Fragmented Nuclei (%) [6]: 11% and 10% | Population Healthy Nuclei (%) [6]: 83% | Population Hoechst High Intensity Objects (%) [6]: 9% and 8% | Population Membrane Permeable-Phenotype (%) [6]: 7% | Population Mitochondria Different-Phenotype (%) [6]: 1% and 3% | Population Mitotic Cells (%) [6]: 60% and 58% | Population Normal (%) [6]: 90% and 91% | Population Pyknosed Nuclei (%) [6]: 5% | Population Tubulin-Different-Phenotype (%) [6]: 27% | Total Cell Count [6]: 1730 and 1106

N=C(N)NCCC[C@H](NC(=O)COCC(c1ccccc1)c1ccccc1)C(=O)O.O=C(O)C(F)(F)F
Population Apoptotic (%) [1]: 49% and 39% | Population Fragmented Nuclei (%) [1]: 2% | Population Healthy Nuclei (%) [1]: 85% | Population Hoechst High Intensity Objects (%) [1]: 5% and 6% | Population Membrane Permeable-Phenotype (%) [1]: 2% and 3% | Population Mitochondria Different-Phenotype (%) [1]: 13% and 9% | Population Mitotic Cells (%) [1]: 50% and 60% | Population Normal (%) [1]: 94% and 93% | Population Pyknosed Nuclei (%) [1]: 12% and 11% | Population Tubulin-Different-Phenotype (%) [1]: 54% and 41% | Total Cell Count [1]: 596 and 692 | Population Apoptotic (%) [2]: 60% and 68% | Population Fragmented Nuclei (%) [2]: 5% and 6% | Population Healthy Nuclei (%) [2]: 80% and 81% | Population Hoechst High Intensity Objects (%) [2]: 9% and 8% | Population Membrane Permeable-Phenotype (%) [2]: 2% | Population Mitochondria Different-Phenotype (%) [2]: 19% and 14% | Population Mitotic Cells (%) [2]: 39% and 31% | Population Normal (%) [2]: 90% and 91% | Population Pyknosed Nuclei (%) [2]: 14% and 12% | Population Tubulin-Different-Phenotype (%) [2]: 55% and 41% | Total Cell Count [2]: 543 and 565 | Population Apoptotic (%) [3]: 43% and 44% | Population Fragmented Nuclei (%) [3]: 4% | Population Healthy Nuclei (%) [3]: 89% and 88% | Population Hoechst High Intensity Objects (%) [3]: 7% and 10% | Population Membrane Permeable-Phenotype (%) [3]: 3% | Population Mitochondria Different-Phenotype (%) [3]: 2% and 3% | Population Mitotic Cells (%) [3]: 56% and 55% | Population Normal (%) [3]: 92% and 89% | Population Pyknosed Nuclei (%) [3]: 5% and 7% | Population Tubulin-Different-Phenotype (%) [3]: 20% and 31% | Total Cell Count [3]: 1117 and 835 | Population Apoptotic (%) [4]: 49% and 48% | Population Fragmented Nuclei (%) [4]: 6% and 7% | Population Healthy Nuclei (%) [4]: 83% and 79% | Population Hoechst High Intensity Objects (%) [4]: 7% | Population Membrane Permeable-Phenotype (%) [4]: 2% | Population Mitochondria Different-Phenotype (%) [4]: 7% and 6% | Population Mitotic Cells (%) [4]: 50% and 51% | Population Normal (%) [4]: 92% | Population Pyknosed Nuclei (%) [4]: 9% and 12% | Population Tubulin-Different-Phenotype (%) [4]: 27% and 25% | Total Cell Count [4]: 838 and 806 | Population Apoptotic (%) [5]: 12% | Population Fragmented Nuclei (%) [5]: 15% and 9% | Population Healthy Nuclei (%) [5]: 82% and 87% | Population Hoechst High Intensity Objects (%) [5]: 9% and 7% | Population Membrane Permeable-Phenotype (%) [5]: 5% and 4% | Population Mitochondria Different-Phenotype (%) [5]: 0% | Population Mitotic Cells (%) [5]: 87% | Population Normal (%) [5]: 90% and 92% | Population Pyknosed Nuclei (%) [5]: 2% and 3% | Population Tubulin-Different-Phenotype (%) [5]: 10% and 14% | Total Cell Count [5]: 3157 and 1745 | Population Apoptotic (%) [6]: 14% and 24% | Population Fragmented Nuclei (%) [6]: 15% and 13% | Population Healthy Nuclei (%) [6]: 81% and 83% | Population Hoechst High Intensity Objects (%) [6]: 7% and 6% | Population Membrane Permeable-Phenotype (%) [6]: 7% and 4% | Population Mitochondria Different-Phenotype (%) [6]: 0% | Population Mitotic Cells (%) [6]: 85% and 75% | Population Normal (%) [6]: 92% and 93% | Population Pyknosed Nuclei (%) [6]: 2% | Population Tubulin-Different-Phenotype (%) [6]: 12% and 10% | Total Cell Count [6]: 2204 and 2125

CS(=O)(=O)c1ccc(C(=O)Nc2cc(F)cc(COc3ccc(Br)cc3CN3CC[C@H](O)C3)c2)c(Cl)c1.O=CO
Population Apoptotic (%) [1]: 63% | Population Healthy Nuclei (%) [1]: 81% and 82% | Population Mitotic Cells (%) [1]: 45% and 36% | Population Pyknosed Nuclei (%) [1]: 16% and 13% | Total Cell Count [1]: 543 and 646 | Population Apoptotic (%) [2]: 68% and 69% | Population Healthy Nuclei (%) [2]: 83% and 84% | Population Mitotic Cells (%) [2]: 31% and 30% | Population Pyknosed Nuclei (%) [2]: 13% | Total Cell Count [2]: 462 and 578 | Population Apoptotic (%) [3]: 60% and 50% | Population Healthy Nuclei (%) [3]: 82% | Population Mitotic Cells (%) [3]: 39% and 49% | Total Cell Count [3]: 757 and 913 | Population Apoptotic (%) [4]: 70% | Population Healthy Nuclei (%) [4]: 79% and 83% | Population Mitotic Cells (%) [4]: 29% | Population Pyknosed Nuclei (%) [4]: 17% | Total Cell Count [4]: 505 and 555 | Population Apoptotic (%) [5]: 34% and 23% | Population Healthy Nuclei (%) [5]: 85% | Population Mitotic Cells (%) [5]: 65% and 76% | Population Pyknosed Nuclei (%) [5]: 3% and 4% | Total Cell Count [5]: 1715 and 1868 | Population Apoptotic (%) [6]: 54% and 57% | Population Healthy Nuclei (%) [6]: 85% and 80% | Population Mitotic Cells (%) [6]: 46% and 42% | Population Pyknosed Nuclei (%) [6]: 8% and 10% | Total Cell Count [6]: 633 and 761

Source: ChEMBL document CHEMBL5303300, “EUbOPEN Chemogenomics Library - Multiplex” (2023)
